The list is not random: actives were taken first. Their share in the collection is about 1.5%.
Rad51 HR inh: human RAD51 strand exchange inhibitors, primary screen, biochemical, fluorescence; DNA repair protein RAD51 homolog 1 (Homo sapiens), Q06609; hRad51 DNA strand exchange, fluorescence dequenching; inhibition, % at 10 µM; 200,000 tested, 0.085% active;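 active = inhibition above 40% at the single screening dose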
Target sequence (Q06609 whole entry, looked up): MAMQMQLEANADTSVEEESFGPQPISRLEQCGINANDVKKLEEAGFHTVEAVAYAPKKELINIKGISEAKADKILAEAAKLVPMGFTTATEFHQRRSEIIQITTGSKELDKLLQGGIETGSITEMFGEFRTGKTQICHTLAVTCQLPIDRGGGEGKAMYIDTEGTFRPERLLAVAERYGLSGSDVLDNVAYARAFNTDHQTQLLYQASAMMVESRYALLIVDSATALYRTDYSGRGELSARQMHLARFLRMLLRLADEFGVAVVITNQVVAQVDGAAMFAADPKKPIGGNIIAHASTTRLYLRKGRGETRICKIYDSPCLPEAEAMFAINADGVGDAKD
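System: hRad51 filaments on single-stranded DNA; reagent: Fluorescein- and BHQ1-tagged 47-mer duplex; compound dosing: one concentration, 10 µM final; timing: filaments 15 min 37 °C, then compound 30 min; measured by: fluorescein emission 520 nm, excitation 485 nm; benchmarks: per-plate controls and blanks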
b-catenin transl: modulators of beta-catenin nuclear translocation, primary screen, imaging, HeLa cells, immunofluorescence, high-content | nuclear translocation activity, % at 5 µM | AID 1665, 2009 | 190,000 tested, 0.3% active;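 active = nuclear translocation activity above 50% at 5 µM, with a well cell count of 50 or more; inconclusive = wells under 50 cells across six images, flagged as toxic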;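 note: per-cell ratio of nuclear to cytoplasmic median beta-catenin stain intensity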
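Assay system: human HeLa cells, native beta-catenin; doses: 5 µM primary, 0.02–20 µM confirmation; incubation: compound treatment 24 h, 37°C, 5% CO2; technique: fluorescence imaging of beta-catenin antibody stain plus DAPI; measure: % activation, nuclear-to-cytoplasmic median beta-catenin signal ratio per cell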
TbHK1 inh: Trypanosoma brucei hexokinase 1 inhibitors, primary screen, biochemical, G6PDH-coupled NADH absorbance, MLSCN library; hexokinase 1 [Trypanosoma brucei]; recombinant TbHK1, G6PDH-coupled NADH A340; inhibition, % at 10 µM; 220,000 tested, 0.11% active; AID 1430, 2008;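 active = inhibition of 50% or more in the single-dose primary screen; inactive = inhibition below 50%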
MT stabilizer: microtubule stabilizers in HeLa cells, primary screen, imaging, high-content imaging | HeLa tubulin immunostaining HCS, 24 h; share of cells brighter than vehicle mean+2SD | % tubulin-high responders, % at 10 µM | 200,000 tested, 0.83% active;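 active = plate Z-score above 3 for both tubulin-high and condensed-nucleus cell shares, with cell loss under 80%, at 10 µM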;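 note: anti alpha tubulin signal scored within the nucleus-defined area of each cell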
Dynein cargo inh: inhibitors of GR-EGFP nuclear translocation, primary screen, dynein cargo transport inhibitor project, imaging, high-content, 3617.4 mouse cells. z-score, hits read low. 220,000 tested, 0.47% active. test concentration mostly 20 µM; stimulated with dexamethasone, 1 µM; active compounds read low;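 active = plate z-score of nuclear minus cytoplasmic receptor signal below a set negative limit, without overly bright fluorescence or cell loss, cut at about -3.5 in these data, passing the limit was not always enough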;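 note: z-score of nuclear minus cytoplasmic ring GR-EGFP intensity difference per well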
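Buffer or medium: tet-free, stripped-serum medium; Also added: dexamethasone, 1.0 µM final; Technique: high-content fluorescence imaging after fixation; Times: 48 h induction, 1 h compound, 30 min dex at 37 °C; Read-out: per-cell GR-EGFP intensity, nucleus versus surrounding cytoplasmic ring, well-averaged.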
Dynein confirm: dynein cargo transport inhibitors, GR-EGFP translocation, confirmation, imaging, high-content imaging, GR-EGFP cells; shares compounds with Dynein cargo inh; 3617.4 GR-EGFP nuclear translocation imaging, dexamethasone-induced; calls only at 20 µM; 1,000 tested, 69% active;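 active = inhibition of receptor movement into the nucleus at or above a set limit in both runs, with normal cell brightness and cell count; inconclusive = limit reached in only one run, brightness and count normal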;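 note: dexamethasone at 1 µM final in well for 30 min; nuclear minus cytoplasmic GR-EGFP mean intensity difference in channel 2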
Hits are given with their value; n = inactive; u = inconclusive; x = not tested or not shown; + = active, no number.

SMILES	Rad51 HR inh	b-catenin transl	TbHK1 inh	MT stabilizer	Dynein cargo inh	Dynein confirm
Cc1ccccc1NC1=C(Cl)C(=O)OC1NC(=O)c1ccccc1 (stereo unspecified)	n	n	n	n	n	x
CC1(C)CC(NCCN2CCN(C3=CC(=C(C#N)C#N)CC(C)(C)C3)CC2)=CC(=C(C#N)C#N)C1	n	n	n	n	n	x
O=C(NCc1ccccc1)C(c1ccc(O)cc1)N(C(=O)Cn1nnc(-c2cccs2)n1)c1ccc2c(c1)OCCO2 (stereo unspecified)	n	n	n	n	n	x
CCOC(=O)c1ccccc1NC(=O)CN(c1ccccc1OCC)S(C)(=O)=O	n	n	n	n	n	x
N#CC(C#N)=C1C=CC=CN1/C(=C\c1ccco1)C(=O)c1ccc(Br)cc1	n	n	n	n	-4.8	+
COC(=O)CS(=O)(=O)c1nnc([C@H](Cc2ccccc2)NC(=O)OC(C)(C)C)o1	n	n	n	n	-3.88	+
O=C(COc1ccc(S(=O)(=O)N2CCOCC2)cc1)Nc1ccc2c(c1)OCCO2	n	x	n	n	n	x
O=C1ON=C(c2ccccc2)/C1=C\c1ccco1	n	n	n	x	-4.44	+
COC(=O)Nc1ccc(S(=O)(=O)N2CCCCC2C(=O)O)cc1 (stereo unspecified)	n	n	n	n	n	x
CN1C(=O)C(O)(CC(=O)/C=C\c2ccc3c(c2)OCO3)c2ccccc21 (stereo unspecified)	x	n	n	n	-4.55	+
Cc1cc(C)n(CCCNC(=O)c2ccc3c(c2)NC(=O)CS3)n1	n	x	n	n	n	x
CCOC(=O)N1C/C(=C\c2ccccc2)C(=O)/C(=C/c2ccccc2)C1	x	n	n	x	-4.9	+
O=C(CCN1CCCC1)Nc1cccc(Br)c1	n	n	n	n	n	x
Cc1ccc(-c2cc(C(F)F)nc(S(C)(=O)=O)n2)cc1	n	n	n	n	-4.49	+
CN1CCN(C2=CC3=CC(=C(C#N)C#N)CCC3CC2)CC1 (stereo unspecified)	n	n	n	n	-3.8	n
O=S1(=O)C=C(Sc2nc3ccccc3s2)c2ccccc21	n	n	n	n	-4.11	+
CCOC(=O)C1C2C=CC3(CN(C4CCCC4)C(=O)C13)O2 (stereo unspecified)	n	n	n	n	n	x
O=C(NCc1cccnc1)/C(=C/c1ccc(-c2ccc(Cl)cc2)o1)S(=O)(=O)c1ccccc1	n	x	n	n	-5.3	+
O=C(N[C@@H](Cc1c[nH]c2ccccc12)C(=O)O)c1ccccc1Cl	n	n	n	n	n	x
CCN(CC)c1ccc2cc(-c3nc(-c4ccc(OC)cc4)cs3)c(=O)oc2c1	n	n	n	n	-5.1	+
COC(=O)c1ccc(Oc2cc(C)nc(Cl)n2)cc1	n	n	n	n	n	x
Nc1c(C(=O)c2ccc(Cl)cc2)sc2nsc(SCCN3CCOCC3)c12	n	n	n	x	n	n
Cc1cccc(Oc2nccc(C(F)(F)F)c2C(=O)Nc2ccc(F)cc2F)c1	n	n	n	x	n	x
COc1ccc(N(C(=O)CCl)C(C(=O)NC2CCCCC2)c2cccnc2)cc1 (stereo unspecified)	n	n	n	n	-5.38	+
Nc1c(C(=O)C2CC2)sc2nc(-c3cccs3)cc(C(F)(F)F)c12	n	n	n	n	n	n
SMILES	Rad51 HR inh	b-catenin transl	TbHK1 inh	MT stabilizer	Dynein cargo inh	Dynein confirm
CN(C)CCCNCCCNC(=O)/C=N/O	n	x	n	n	n	x
COc1ccc(CC(=O)n2[nH]c(=O)ccc2=O)cc1OC	n	n	n	x	-3.6	n
Cc1ccc(NC(=O)C(=Cc2ccc(C(=O)O)cc2)C(=O)Nc2ccc(C)cc2C)c(C)c1	n	n	n	x	-6	+
Cc1ccsc1/C=N/Nc1cccc(C(=O)O)c1	x	n	n	n	n	x
O=C1/C(=C/c2ccc(N3CCOCC3)o2)SC(=Nc2ccccc2)N1CCc1c[nH]c2ccccc12	n	n	n	n	n	+
N#Cc1ccc(-c2ccccc2)nc1SCC(=O)c1cccc(Cl)c1	n	n	n	n	n	x
CC(C)N1C(=O)/C(=C/c2nc3ccccc3c(=O)n2-c2ccccc2)c2ccccc21	n	n	n	n	-4.1	+
COc1cccc(/C=N/NC(=O)c2cc(C34CC5CC(CC(C5)C3)C4)[nH]n2)c1	n	n	n	n	n	x
COc1ccccc1-c1c(-c2ccc(OCC(=O)NN)cc2O)n[nH]c1C(F)(F)F	n	n	n	n	n	x
O=C(/C=C/Sc1ccccc1)c1ccccc1	n	x	n	n	-3.6	+
Cc1cc(Sc2nc(N)ncc2[N+](=O)[O-])ncn1	n	n	n	n	-5	+
Cn1c(Cl)cnc1C1CC(=O)c2cc(Cl)ccc2O1 (stereo unspecified)	n	n	n	n	-5.9	u
CCCN(CCC)S(=O)(=O)c1ccc(Cl)c([N+](=O)[O-])c1	n	n	n	n	-3.5	u
CC(C)OP(=O)(c1ccccc1)c1ccccc1	n	x	n	n	n	x
N#CC(C#N)=C1C=CC=CN1/C(=C\c1ccco1)C(=O)c1ccccc1	n	n	n	n	-3.8	+
CC1=NOC(=O)/C1=C\c1ccc(-c2ccc(Cl)c(C(=O)O)c2)o1	n	n	n	n	n	x
O=C(c1ccco1)N(Cc1ccco1)c1ccc(O)cc1	n	n	n	n	n	x
N#C/C(=C/c1ccc(N2CCOCC2)o1)c1ccc(Cl)cc1	x	n	n	48	n	n
C=CCN1C(=O)/C(=C\C=C2\N(C)c3ccccc3C2(C)C)SC1=S	n	n	n	n	n	x
CC(=O)Nc1c2c(nn1-c1cccc(Cl)c1)CS(=O)C2 (stereo unspecified)	n	n	n	n	n	x
Cc1cc(NC(=O)COC(=O)c2ccc(S(=O)(=O)N3CCCC3)cc2)no1	n	n	n	n	n	x
O=C(Nc1ccc(NC(=S)NC(=O)c2cccs2)cc1)c1ccccc1	n	n	n	n	n	x
O=C(NC(=S)NCCc1ccccc1)C1CCCCC1	n	n	n	n	n	x
COc1cc(/C=C/C(=O)c2ccc(C)c([N+](=O)[O-])c2)cc(OC)c1O	n	n	n	n	-3.8	u
CCCn1c(CC)nc([N+](=O)[O-])c1S(=O)(=O)c1ccccc1	n	n	n	n	-5.09	+
COc1ccc(C(C(=O)NC2CCCCC2)N(C(=O)CCl)c2cccc(Cl)c2)cc1 (stereo unspecified)	n	x	n	n	-3.86	+
O=C(NCc1cccnc1)/C(=C\c1ccc(-c2ccc(Br)cc2)o1)S(=O)(=O)c1ccccc1	n	n	n	47	-4.6	+
CCn1c(SCC(=O)N2CCOCC2)nc2oc3c(Cl)cc(Cl)cc3c(=O)c2c1=O	n	x	n	n	-3.5	+

Assay outcomes: PubChem, several laboratories
